Screens deposited in PubChem BioAssay by several laboratories.
Hits are enriched below; roughly 9.8% of the tested compounds scored in any of these assays.
Rad51 HR inh: blocks human Rad51 in homologous recombination. hit rate 0.085% among 200,000. inhibition, % at 10 µM. hRad51 DNA strand exchange, fluorescence dequenching. Q06609;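 active = inhibition above 40% at the single screening dose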;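 also: 0% = DMSO control wells and 100% = blanks with heterologous ssDNA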
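Material: hRad51 filaments on single-stranded DNA; Reagent: Donor/quencher-labelled 47-bp dsDNA substrate; Compound: 10 µM final, single point; Schedule: 37 °C 15-min filament assembly, 30-min compound preincubation, 15-min exchange; Technique: FRET fluorescence, excitation 485 nm, emission 520 nm; Benchmarks: control wells and blank wells on each plate.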
PMI activator: activators of human phosphomannose isomerase; hit rate 0.005% among 190,000; P34949; activation factor at 20 µM; purified human PMI, coupled resazurin fluorescence, 20 min; active compounds read high; 1 = vehicle control, 0 substrate-free wells; AID 1214;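 active = activation factor of 2 or more at 20 µM, relative to plate controls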
Target sequence (P34949 whole entry, looked up): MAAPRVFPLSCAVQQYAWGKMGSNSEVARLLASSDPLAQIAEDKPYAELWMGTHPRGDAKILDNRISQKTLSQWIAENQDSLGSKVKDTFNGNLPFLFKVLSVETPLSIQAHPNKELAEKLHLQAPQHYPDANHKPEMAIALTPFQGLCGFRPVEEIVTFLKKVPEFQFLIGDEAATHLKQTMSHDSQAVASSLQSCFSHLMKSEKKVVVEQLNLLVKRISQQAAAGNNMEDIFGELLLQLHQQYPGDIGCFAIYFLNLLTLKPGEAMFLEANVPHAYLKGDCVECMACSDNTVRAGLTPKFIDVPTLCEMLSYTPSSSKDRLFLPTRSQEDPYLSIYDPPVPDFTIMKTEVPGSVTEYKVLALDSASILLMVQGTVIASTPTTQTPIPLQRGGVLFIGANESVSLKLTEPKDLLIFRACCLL
WT yeast gro inh: growth inhibition of WT yeast, mitochondrial fusion screen | AID 1362 | inhibition, % at 10 µM | hit rate 2.1% among 190,000 | mitochondrial fusion phenotypic screen, WT strain; in the data active = inhibition above about 58%; tested in S. cerevisiae
m-calpain inh: calpain II (pig) inhibition. AID 1236. purified calpain II, fluorogenic peptide substrate, 30 min. hit rate 0.37% among 220,000. inhibition, % at 16 µM;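 active = inhibition above about 50%, limit read from the data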
PMI act hi M6P: increases human PMI activity with near-saturating mannose 6-phosphate. P34949. coupled PMI enzyme assay, resazurin fluorescence, 20 min; active compounds read high; 1 = untreated enzyme, 0 = substrate-free blank. activation factor at 20 µM. hit rate 0.34% among 190,000;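 active = activation factor of 2 or more at 20 µM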
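Test system: human phosphomannose isomerase with PGI, G6PDH, diaphorase coupling enzymes; Amount: PMI at 15 ng/mL final; Reagent: Mannose-6-phosphate 1.0 mM (near-saturating) plus 0.22 mM NADP+; Timing: 20 min, room temperature; Technique: resorufin fluorescence at Ex 544/Em 590 nm; Dosing: 20 µM single dose.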
L major viab: Leishmania major promastigote growth inhibition | Leishmania major promastigotes, resazurin fluorescence viability | AID 1063 | inhibition, % at 10 µM | hit rate 9% among 200,000; in the data active = inhibition above about 50%;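 also: promastigotes grown with compound for 44 hours at 28 °C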
* marks the source's active call; other numbers are inactive results; i = inactive; . = not tested or not shown.

SMILES | Rad51 HR inh | PMI activator | WT yeast gro inh | m-calpain inh | PMI act hi M6P | L major viab
Cc1ccc(S(=O)(=O)CCSc2n[nH]c(=O)n2-c2ccc3c(c2)OCCO3)cc1 | -8 | . | . | -8 | . | .
O=C(/C=C(\c1ccc(Cl)cc1)n1cncn1)c1ccc(Cl)cc1 | -6 | 1 | -5 | 0 | 1 | 74*
CC(C)Nc1nc(NC(C)C)nc(N(C#N)CCOc2ccc(Cl)cc2Cl)n1 | 2 | 0.9 | 56 | 8 | 0.9 | 81*
Cc1cc(N/N=C/c2ccccc2O)nc(-c2ccccc2O)n1 | -3 | 0.6 | 69* | -62 | 0.5 | 53*
Cc1ccc(/C=C/S(=O)(=O)NCC(=O)OCC(=O)N2CC(=O)Nc3ccccc32)cc1 | 16 | . | . | 10 | . | .
COc1ccc(C(=O)NCC(=O)N/N=C(C)\C=C\c2ccccc2)cc1OC | . | 1.1 | 7 | -15 | 1.1 | -3
Cc1cc(N2CCN(C)CC2)nc2ccc(NC(=S)N3CCN(c4ccc(F)cc4)CC3)cc12 | 4 | 0.8 | 0 | -85 | 0.7 | 100*
CC(=O)C1CCC2C3CCC4=CC(=O)CC[C@]4(C)[C@@]3(F)C(O)C[C@]12C (some centres undefined) | 2 | . | . | 4 | . | .
COc1ccc2[nH]c(C)c(CCN(Cc3cccs3)C(=S)Nc3cccc(F)c3)c2c1 | -2 | 0.8 | -1 | -28 | 0.8 | 50*
COc1ccc(C(=O)C2CCCN(Cc3ccc(C#CCCO)cc3)C2)c(OC)c1 (centres undefined) | 7 | 0.9 | 3 | -16 | 1 | -2
Oc1ccc(/C=N/NC(=S)Nc2cccnc2)c(O)c1 | 0 | 1 | -13 | -25 | 1.1 | 84*
CC(C)(C)c1ccc(C(=S)N2CCN(c3ccccc3)CC2)cc1 | 10 | . | . | 13 | . | .
CCOC(=O)c1[nH]c2ccc(OC)cc2c1NC(=O)C(C)N1CCC2(CC1)OCCO2 (centres undefined) | -1 | 0.9 | 67* | -438 | 1 | 13
C/C(CCc1ccc2c(c1)OCO2)=N\NC(=S)NC(C)C | 3 | 1 | 59* | 36 | 1.1 | 18
Cc1ccc(S(=O)(=O)N2CCC(C(=O)NCc3ccncc3)CC2)cc1 | -1 | 0.9 | 1 | 5 | 1 | 0
Cc1cc(Cl)ccc1OC(C)C(=O)Nc1ccccc1N1CCOCC1 (centres undefined) | . | 0.8 | 73* | 23 | 0.8 | 26
Cc1ccc([N+](=O)[O-])cc1NC(=O)C(C)NS(=O)(=O)c1ccc(F)cc1 (centres undefined) | 8 | 0.9 | 4 | -18 | 1 | -1
CCOC(=O)C1(Cc2ccccc2)CCCN(C2CCCC2)C1 (centres undefined) | -1 | 1 | -15 | 11 | 1 | 76*
O=C(c1cccc([N+](=O)[O-])c1)c1ccccn1 | 18 | . | . | 8 | . | .
CCOCCCNS(=O)(=O)c1ccc(NC(=O)N2c3ccccc3Sc3ccccc32)cc1 | 5 | 0.7 | 29 | -5 | 0.8 | 100*
c1ccc(-c2n[nH]c3c2CCC3)cc1 | -1 | 1.1 | 7 | 13 | 1.1 | 0
Cc1cc(NC(=O)c2cc(C(C)C)on2)nn1Cc1ccc(Cl)cc1 | 6 | 1 | 34 | 0 | 1 | 71*
CCn1nnnc1SCC(=O)Nc1nc2ccc(OC)cc2s1 | 0 | 1 | 9 | 25 | 1.1 | 86*
CN1CCCC1CCNS(=O)(=O)c1ccc(Br)cc1 (centres undefined) | -49 | 1 | 0 | -6 | 1.1 | 96*
Cc1[nH]n(C2=NCCS2)c(=O)c1N=Nc1ccccc1 | 3 | 1 | 6 | 7 | 1.1 | 80*
SMILES | Rad51 HR inh | PMI activator | WT yeast gro inh | m-calpain inh | PMI act hi M6P | L major viab
Cc1c(C(=O)N2CCCCC2)nnn1-c1nonc1N | 3 | 0.9 | 5 | -1 | 0.9 | -7
COc1ccc(C=O)cc1Cn1ccnc1 | 1 | 1.5 | -10 | -31 | 1.4 | -8
Oc1ccc[n+](CCCCC[n+]2cccc(O)c2)c1 | -2 | . | . | -17 | . | .
COCCN(C(=S)Nc1cc(C)cc(C)c1)C(C)c1ccco1 (centres undefined) | 1 | 1 | 61* | 5 | 1 | 11
CCCCNC(=S)Nc1ccc(OC)nc1 | -1 | 1.1 | 1 | -9 | 0.9 | -3
CCN(CC(=O)Nc1ccc(C(C)=O)cc1)CC(=O)Nc1ccccc1C(F)(F)F | . | 1.2 | -7 | -21 | 1.1 | 13
CCC1CCC2(CC1)NC(=O)N(CC(=O)Nc1cc(C)on1)C2=O (centres undefined) | -5 | 1 | 11 | 13 | 1 | 62*
Cc1cc(C)c(NC(=S)N(CCc2ccncc2)C(C)C)c(C)c1 | 28 | 1.1 | 3 | 8 | 1.1 | 32
COc1ccc(-c2cc(C(=O)Nc3c(C)n(C)n(-c4ccccc4)c3=O)no2)cc1OC | 20 | 1 | -7 | 5 | 1 | -6
COc1ccc(C(=O)CSC2=C(C#N)C3(CCCCC3)C(C#N)=C(N)N2)cc1 | 0 | 1 | 11 | -10 | 0.9 | 58*
CC(C)CNC(=O)COc1cccc(C(=O)NCc2ccccc2)c1 | -9 | 1 | -9 | 5 | 1 | 52*
CCCCOc1ccc(CSCCNC(=S)Nc2ccccc2)cc1 | -5 | 0.8 | 53 | 3 | 0.9 | 25
CSc1nnc(C(C)c2ncc(C(F)(F)F)cc2Cl)n1C (centres undefined) | -4 | 1.1 | 5 | -11 | 1.1 | -8
CCOc1c2ccc(C(=O)NCc3ccco3)cc2nn1CC | -7 | 1 | 13 | -309 | 1 | -2
O=C(C1CCN(C2CCN(Cc3ccc4c(c3)CCO4)CC2)CC1)N1CCCC1 | 6 | 1 | -14 | -39 | 1 | -9
O=C(CN(Cc1ccccc1Cl)C(=O)Cn1nnc(-c2cccs2)n1)NCC1CCCO1 (centres undefined) | -1 | 1 | 7 | -3 | 1 | 19
CCOC(=O)/C(C#N)=C\C1=C(N2CCOCC2)CC(C)(C)OC1 | 1 | 1.1 | -11 | -10 | 1 | -3
CC(C)CN(C)C(=O)CCc1nnc(Cc2cccc(C(F)(F)F)c2)o1 | 18 | 0.9 | 9 | -22 | 0.9 | -5
O=C(N/N=C/c1cccc(F)c1)c1cc(-c2ccco2)nc2ccccc12 | 3 | 1 | 60* | -59 | 1.1 | 30
